Laboratory results from ChEMBL document CHEMBL1140080, “Adamantyl-substituted retinoid-derived molecules that interact with the orphan nuclear receptor small heterodimer partner: effects of replacing the 1-adamantyl or hydroxyl group on inhibition of cancer cell growth, induction of cancer cell apoptosis, and inhibition of SRC homology 2 …” (J Med Chem, 2008).
pIC50: −log10 of the molar value.

Columns and labels:
[1] = system: MDA-MB-231; test: Antiproliferative activity against human MDA-MB-231 cells at 10 uM after 72 hrs by MTT assay; assay type: functional; conditions: MDA-MB-231, 72 h
How it was run: (§1)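 Cells attached for 24 h, then exposed 72 h to analogue in Me2SO or Me2SO alone (final Me2SO 0.1%), with media and compound renewed after 48 h. Viable cells were measured by MTS tetrazolium reduction in three replicates. Top concentration tested per compound was 2.5, 5, 10, 20 or 100 μM.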

[2] = biological target: T1, Tyrosine-protein phosphatase non-receptor type 11 (Homo sapiens, UniProt Q06124); test: Inhibition of SHP2 overexpressed in human KG1 cells; assay type: cell-based, KG-1
T1 sequence (Q06124 whole entry): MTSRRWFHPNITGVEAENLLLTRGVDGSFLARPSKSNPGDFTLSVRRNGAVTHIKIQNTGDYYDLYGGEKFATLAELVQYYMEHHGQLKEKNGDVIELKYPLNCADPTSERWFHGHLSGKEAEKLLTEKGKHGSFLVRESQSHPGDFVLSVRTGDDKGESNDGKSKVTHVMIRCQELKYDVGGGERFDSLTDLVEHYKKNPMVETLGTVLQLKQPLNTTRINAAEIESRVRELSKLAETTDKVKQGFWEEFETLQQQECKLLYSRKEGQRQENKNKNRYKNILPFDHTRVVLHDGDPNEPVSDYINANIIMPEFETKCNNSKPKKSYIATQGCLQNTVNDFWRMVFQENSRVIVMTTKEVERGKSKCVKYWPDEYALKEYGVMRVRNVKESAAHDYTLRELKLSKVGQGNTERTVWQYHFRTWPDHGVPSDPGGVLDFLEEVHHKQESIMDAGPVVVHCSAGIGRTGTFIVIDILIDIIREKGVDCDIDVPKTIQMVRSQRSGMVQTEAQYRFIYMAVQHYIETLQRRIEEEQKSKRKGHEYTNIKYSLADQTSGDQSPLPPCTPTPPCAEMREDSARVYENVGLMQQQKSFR
How it was run: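 Shp-2 PTP activity was measured as hydrolysis of the fluorogenic substrate 6,8-difluoro-4-methylumbelliferyl phosphate in the presence of analogue in Me2SO or Me2SO alone (final concentration 5%).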

[3] = system: KG-1; test: Induction of apoptosis in human KG1 cells at 1.0 uM […] by acridine orange staining; assay type: functional
[4] = system: DU-145; test: Antiproliferative activity against human DU145 cells after 72 hrs by MTT assay; assay type: functional, cell-based; conditions: DU-145, 72 h; how it was run: as §1
[5] = system: DU-145; test: Antiproliferative activity against human DU145 cells at 10 uM after 72 hrs by MTT assay; assay type: functional; conditions: DU-145, 72 h; how it was run: as §1
[6] = Antiproliferative activity against human KG1 AML cells after 48 hrs by MTT assay; assay type: functional, cell-based; conditions: in the assay text read “by hemocytometer cell counting” for “by MTT assay”
How it was run: (§2)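 KG-1 cells in 5% FBS medium attached overnight, then treated 48 h with analogue in Me2SO or Me2SO alone (final 0.1%). Cells were harvested and counted by hemocytometer in triplicate wells. Highest concentration evaluated was 5 μM.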

[7] = system: MDA-MB-231; test: Antiproliferative activity against human MDA-MB-231 cells after 72 hrs by MTT assay; assay type: functional, cell-based; conditions: MDA-MB-231, 72 h; how it was run: as §1
[8] = Antiproliferative activity against human KG1 AML cells at 5 uM after 48 hrs by MTT assay; assay type: functional; conditions: in the assay text read “by hemocytometer cell counting” for “by MTT assay”; how it was run: as §2
[9] = Antiproliferative activity against human H292 cells at 10 uM after 72 hrs by MTT assay; assay type: functional; conditions: NCI-H292, 72 h; how it was run: as §1
[10] = system: KG-1; test: Induction of apoptosis in human KG1 cells at 5.0 uM […] by acridine orange staining; assay type: functional
[11] = Antiproliferative activity against human H292 cells after 72 hrs by MTT assay; assay type: functional, cell-based; conditions: NCI-H292, 72 h; how it was run: as §1
[12] = Antiproliferative activity against human H292 cells at 100 uM after 72 hrs by MTT assay; assay type: functional; conditions: NCI-H292, 72 h; how it was run: as §1
[13] = system: DU-145; test: Antiproliferative activity against human DU145 cells at 100 uM after 72 hrs by MTT assay; assay type: functional; conditions: DU-145, 72 h; how it was run: as §1
[14] = system: MDA-MB-231; test: Antiproliferative activity against human MDA-MB-231 cells at 100 uM after 72 hrs by MTT assay; assay type: functional; conditions: MDA-MB-231, 72 h; how it was run: as §1
[15] = system: KG-1; test: Induction of apoptosis in human KG1 cells after 48 hrs by acridine orange staining; assay type: functional, cell-based; conditions: KG-1, 48 h
[16] = system: MDA-MB-231; test: Induction of apoptosis in human MDA-MB-231 cells at 1.0 uM after 96 hrs by acridine orange staining; assay type: functional
How it was run: (§3)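 KG-1, HL-60R (24 h) or MDA-MB-231 (96 h) cells in 5% FBS medium attached overnight, then were treated with analogue in Me2SO or vehicle (final 0.1% Me2SO). Apoptotic cells were scored by acridine orange staining on at least three replicates. Tested concentrations were 0.1–5.0 μM, plus 25 μM for KG-1.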

[17] = system: MDA-MB-231; test: Antiproliferative activity against human MDA-MB-231 cells at 2.5 uM after 72 hrs by MTT assay; assay type: functional; conditions: MDA-MB-231, 72 h; how it was run: as §1
[18] = Induction of apoptosis in human HL60R cells at 1.0 uM after 24 hrs by acridine orange staining; assay type: functional; how it was run: as §3
[19] = system: MDA-MB-231; test: Induction of apoptosis in human MDA-MB-231 cells at 2.0 uM after 96 hrs by acridine orange staining; assay type: functional; how it was run: as §3
[20] = Induction of apoptosis in human HL60R cells at 0.1 uM after 24 hrs by acridine orange staining; assay type: functional; how it was run: as §3
[21] = biological target: T2, Nuclear receptor subfamily 0 group B member 2 (Homo sapiens, UniProt Q15466); test: Displacement of [5,5'-3H2]AHPN from human recombinant GST-SHP by liquid scintillation counting relative to 3-Cl-AHPC
T2 sequence (Q15466 whole entry): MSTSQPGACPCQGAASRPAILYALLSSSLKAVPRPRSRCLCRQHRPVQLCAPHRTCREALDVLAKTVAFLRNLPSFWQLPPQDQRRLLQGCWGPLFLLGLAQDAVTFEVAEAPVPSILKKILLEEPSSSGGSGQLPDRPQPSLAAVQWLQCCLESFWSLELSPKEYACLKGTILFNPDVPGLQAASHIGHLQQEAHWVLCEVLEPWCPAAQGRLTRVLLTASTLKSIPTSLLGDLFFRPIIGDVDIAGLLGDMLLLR
How it was run: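 Recombinant GST–human SHP was bound to glutathione–Sepharose beads and incubated 2 h with 5 nM [5,5′-3H2]AHPN with or without competitor (1.0, 5.0 or 50 μM). Beads were washed twice and counted. Displacement was expressed relative to 50 μM 3-Cl-AHPC set as 100%.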

[22] = system: DU-145; test: Antiproliferative activity against human DU145 cells at 2.5 uM after 72 hrs by MTT assay; assay type: functional; conditions: DU-145, 72 h; how it was run: as §1
[23] = Antiproliferative activity against human H292 cells at 2.5 uM after 72 hrs by MTT assay; assay type: functional; conditions: NCI-H292, 72 h; how it was run: as §1
[24] = Growth inhibition of human HL60R cells at 0.1 uM after 24 hrs by hemocytometer; assay type: functional; conditions: read-out: GI
How it was run: (§4)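 HL-60R cells in medium with 5% FBS attached overnight, then received analogue in Me2SO or vehicle (final Me2SO 0.1%) for 24 h. Cells were harvested and counted in triplicate wells with a hemocytometer.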

[25] = Growth inhibition of HMVE cells after 72 hrs by alamar blue method; assay type: cell-based; conditions: Homo sapiens
[26] = Growth inhibition of HMVE cells at 0.5 uM after 72 hrs by alamar blue method; assay type: cell-based; conditions: human, HMVE cells; read-out: GI
[27] = Growth inhibition of human HL60R cells at 1.0 uM after 24 hrs by hemocytometer; assay type: functional; conditions: read-out: GI; how it was run: as §4

Compound | pIC50 [2] | pIC50 [4] | pIC50 [7] | inhibition at 10 µM [1] | Activity [3] | inhibition at 10 µM [5] | pIC50 [6] | Activity [8] | inhibition at 10 µM [9] | Activity [10] | pIC50 [11] | Activity [16] | Activity [18] | Activity [19] | Activity [20] | further results
O=C(O)/C=C/c1ccc(-c2ccc(F)cc2)c(Cl)c1 | 3.30 | < 4.00 | < 4.00 | 0% | 0% | 15% | < 5.30 | 7% | 18% | 0% | 4.33 | – | – | – | – | inhibition at 100 µM [12]: 60%; inhibition at 100 µM [13]: 23%; inhibition at 100 µM [14]: 9%
O=C(O)c1ccc2cc(-c3cccc(C45CC6CC(CC(C6)C4)C5)c3)ccc2c1 | – | – | – | – | – | – | – | – | – | – | – | 2% | 2% | 7% | 2% | inhibition of growth at 0.1 µM [24]: 4%; pIC50 [25]: < 6.30; inhibition at 72 h, 0.5 µM [26]: 36%; inhibition of growth at 1 µM [27]: 8%
Cc1cccc(C)c1-c1cc(-c2ccc(/C=C/C(=O)O)cc2Cl)ccc1O | 4.70 | < 5.00 | < 5.00 | 0% | 0% | 4% | < 5.30 | 0% | 0% | 0% | < 5.00 | – | – | – | – | –

Further lines, with some results ahead:

pIC50 [2] | pIC50 [4] | pIC50 [7] | Compound | inhibition at 10 µM [1] | Activity [3] | inhibition at 10 µM [5] | pIC50 [6] | Activity [8] | inhibition at 10 µM [9] | Activity [10] | pIC50 [11] | Activity [16] | Activity [18] | Activity [19] | Activity [20] | further results
6.35 | < 5.00 | < 5.00 | CC(C)(C)C#Cc1cc(-c2ccc(/C=C/C(=O)O)cc2Cl)ccc1O | 4% | 0% | 13% | < 5.30 | 22% | 14% | 0% | < 5.00 | – | – | – | – | –
5.68 | 6.32 | 6.02 | O=C(O)/C=C/c1ccc(-c2ccc(O)c(C34CC5CC(CC(C5)C3)C4)c2)c(Cl)c1 | – | 30% | – | 5.85 | 67% | – | 55% | 6.40 | 31% | 94% | 43% | 51% | pIC50 [15]: 5.38; inhibition at 2.5 µM [17]: 63%; pIC50 [21]: 5.60; inhibition at 2.5 µM [22]: 85%; inhibition at 2.5 µM [23]: 92%
